SMILES strings stand for the structures. pIC50: −log10 of the molar value.

Assay [1] concerns Human immunodeficiency virus 1. As to the kind of experiment: Antiviral activity against HIV1 dual CXCR4/CCR5-tropic strain 89.6 infected in human 293T cells after 48 hrs by neutralization assay. The following applies: Human immunodeficiency virus 1, 89.6, HEK-293T. It is filed as functional, organism-based. The gist of the method: (§1)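 Env-pseudotyped virus made by transfecting 293T cells with SG3denv plus an HIV-1 env plasmid. Medium changed at 24 h, supernatant harvested at 48 h, 0.45 μm filtered, stored at −80 °C. Two-fold serial inhibitor dilutions mixed with virus, then TZM-bl cells added. Incubated at 37 °C, 5% CO₂, fresh medium at 24 h. Luciferase read after lysis at 48 h post-infection. Single round. Tested up to 400 μM.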

The subject of assay [2] is Human immunodeficiency virus 1. The assay can be described thus: Antiviral activity against HIV1 CCR5-tropic strain YU2 infected in human 293T cells at 400 uM after 48 hrs by neutralization assay. The format is functional, cell-based, isolate YU2. The method, boiled down:
as §1

In assay [3] the test system is Human immunodeficiency virus 1. As to the kind of experiment: Antiviral activity against HIV1 JRCSF infected in human 293T cells after 48 hrs by neutralization assay. The format is functional, cell-based. The following applies: Human immunodeficiency virus 1, JRCSF ISOLATE, HEK-293T. The method, boiled down: as §1
Assay [4] relates to Human immunodeficiency virus 1. The assay can be described thus: Antiviral activity against HIV1 NL4-3 infected in human 293T cells after 48 hrs by neutralization assay. The format is functional, organism-based. The following applies: Human immunodeficiency virus 1, NL4-3, HEK-293T. The method, boiled down: as §1
For assay [5], the system named is Human immunodeficiency virus 1. The assay can be described thus: Antiviral activity against HIV1 CXCR4-tropic strain HxB2 infected in human 293T cells at 400 uM after 48 hrs by neutralization assay. It is filed as functional, organism-based. The gist of the method:
as §1

For `CC1=NN(c2nc(C(F)(F)F)cs2)C(=O)/C1=N\Nc1ccc2c(S(=O)(=O)O)cc(S(=O)(=O)O)cc2c1`, the figures for the pIC50 in assay [1], in assay [3] and in assay [4] were 4.10, 4.08 and 4.10, respectively. The IC50 result in assay [2] and in assay [5] was “Not Active” each time.

The values above are taken from ChEMBL document CHEMBL3774382, “Design and synthesis of small molecule-sulfotyrosine mimetics that inhibit HIV-1 entry” (Bioorg Med Chem, 2016).
